{"source": "ChEMBL document CHEMBL1130123", "about": "“Optimization of 3-(1H-indazol-3-ylmethyl)-1,5-benzodiazepines as potent, orally active CCK-A agonists” (J Med Chem, 1997)", "key": {"[1]": {"target": "T1, Gastrin/cholecystokinin type B receptor (Homo sapiens, UniProt P32239)", "T1 sequence (P32239 whole entry)": "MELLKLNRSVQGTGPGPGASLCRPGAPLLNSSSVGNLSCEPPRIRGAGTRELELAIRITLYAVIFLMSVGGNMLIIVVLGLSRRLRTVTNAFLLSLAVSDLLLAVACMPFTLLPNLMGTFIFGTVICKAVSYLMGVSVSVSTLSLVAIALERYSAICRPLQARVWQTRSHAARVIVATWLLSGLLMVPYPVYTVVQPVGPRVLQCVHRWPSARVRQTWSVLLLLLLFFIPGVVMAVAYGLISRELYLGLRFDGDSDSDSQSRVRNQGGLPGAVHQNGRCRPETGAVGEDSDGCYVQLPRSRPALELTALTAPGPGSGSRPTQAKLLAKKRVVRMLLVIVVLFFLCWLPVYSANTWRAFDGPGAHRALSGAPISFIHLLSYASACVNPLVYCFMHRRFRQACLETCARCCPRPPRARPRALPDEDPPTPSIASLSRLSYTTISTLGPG", "experiment": "In vitro for binding affinity against human cholecystokinin type B receptor."}, "Cavia porcellus [2]": {"species": "Cavia porcellus", "experiment": "In vitro functional agonist activity in the isolated guinea pig gall bladder, concentration at which 50% of the maximal contraction observed was reported.", "details": "read-out: ED50 (the source's name)"}, "Cavia porcellus [3]": {"species": "Cavia porcellus", "experiment": "In vitro functional efficacy relative to CCK-8 in inducing contraction of the isolated guinea pig gallbladder (GPGB) at a 1 uM concentration.", "method_in_brief": "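Isolated guinea pig gallbladder, ligand 1 μM, 30 min at 37 °C; maximal contraction expressed relative to CCK-8 (1 μM) = 100%; values ± 5%.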"}, "Mus musculus [4]": {"test_system": "Mus musculus", "experiment": "Intraperitoneal dose that produces a half maximal response in mouse gall bladder emptying assay (in vivo)", "format": "functional", "details": "ip"}, "Mus musculus [5]": {"test_system": "Mus musculus", "experiment": "Maximal response at 1 nmol/kg intraperitoneal dose", "format": "functional"}, "Mus musculus [6]": {"test_system": "Mus musculus", "experiment": "maximal response at 1 nmol/kg peroral dose", "format": "functional"}, "Mus musculus [7]": {"test_system": "Mus musculus", "experiment": "Peroral dose that produces a half maximal response in mouse gall bladder emptying assay (in vivo)", "format": "functional", "details": "po"}, "[8]": {"target": "T2, Cholecystokinin receptor type A (Homo sapiens, UniProt P32238)", "T2 sequence (P32238 whole entry)": "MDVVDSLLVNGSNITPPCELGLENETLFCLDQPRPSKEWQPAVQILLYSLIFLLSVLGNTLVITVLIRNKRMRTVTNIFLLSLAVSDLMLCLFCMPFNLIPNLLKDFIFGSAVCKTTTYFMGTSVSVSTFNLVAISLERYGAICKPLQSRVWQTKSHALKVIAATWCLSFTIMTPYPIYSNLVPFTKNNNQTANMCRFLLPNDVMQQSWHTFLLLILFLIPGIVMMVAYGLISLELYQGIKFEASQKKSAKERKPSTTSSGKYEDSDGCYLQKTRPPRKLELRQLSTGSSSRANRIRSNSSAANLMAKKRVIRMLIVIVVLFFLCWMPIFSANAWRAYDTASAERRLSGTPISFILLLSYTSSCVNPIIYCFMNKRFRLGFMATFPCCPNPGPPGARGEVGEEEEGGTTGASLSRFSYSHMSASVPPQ", "experiment": "In vitro for binding affinity against human cholecystokinin type A receptor."}, "Mus musculus [9]": {"test_system": "Mus musculus", "experiment": "Maximal response at 1 nmol/kg peroral dose", "format": "functional"}, "[10]": {"experiment": "Total body clearance at an intravenous dose of 6.5 mg/kg in rat", "format": "ADME, organism-based", "set-up": "dose 6.5 mg/kg, route intravenous", "details": "in vivo"}, "[11]": {"experiment": "Maximum concentration at an intravenous dose of 6.5 mg/kg in rat", "format": "ADME, organism-based", "set-up": "dose 6.5 mg/kg, route intravenous", "details": "in vivo"}, "[12]": {"experiment": "Maximum concentration at an peroral dose of 6.2 mg/kg in rat", "format": "ADME, organism-based", "set-up": "dose 6.2 mg/kg, route oral", "details": "in vivo, po"}, "[13]": {"experiment": "Oral bioavailability in Long-Evans rats at an peroral dose of 6.5 mg/kg", "format": "ADME, organism-based", "details": "rat, in vivo"}, "[14]": {"experiment": "Half life period at an intravenous dose of 6.5 mg/kg in rat", "format": "ADME, organism-based", "set-up": "dose 6.5 mg/kg, route intravenous", "details": "in vivo"}, "[15]": {"experiment": "Volume of distribution at steady state at an intravenous dose of 6.5 mg/kg in rat", "format": "ADME, organism-based", "set-up": "dose 6.5 mg/kg, route intravenous", "details": "in vivo, read-out: Vss"}}}
{"compound": "COc1ccccc1N(C(=O)CN1C(=O)C(Cc2n[nH]c3ccccc23)C(=O)N(c2ccccc2)c2ccccc21)C(C)C", "note": "(centres undefined)", "values": [{"measurement": "IC50", "setting": "[1]", "value": 129, "unit": "nM"}, {"measurement": "EC50", "setting": "Cavia porcellus [2]", "value": 830, "unit": "nM"}, {"measurement": "Max", "setting": "Cavia porcellus [3]", "value": 40, "unit": "%"}]}
{"compound": "COc1ccc(N(C(=O)CN2C(=O)C(C)(Cc3c[nH]c4ccccc34)C(=O)N(c3ccccc3)c3ccccc32)C(C)C)cc1", "note": "(centres undefined)", "values": [{"measurement": "ED50", "setting": "Mus musculus [4]", "value": 0.0008, "unit": "µmol/kg"}, {"measurement": "Max", "setting": "Mus musculus [5]", "value": 91, "unit": "%"}, {"measurement": "Max", "setting": "Mus musculus [6]", "value": 46, "unit": "%"}, {"measurement": "ED50", "setting": "Mus musculus [7]", "value": 0.38, "unit": "µmol/kg"}]}
{"compound": "COc1ccc(N(C(=O)CN2C(=O)C(Cc3n[nH]c4ncccc34)C(=O)N(c3ccccc3)c3ccccc32)C(C)C)cc1", "note": "(centres undefined)", "values": [{"measurement": "IC50", "setting": "[1]", "value": 11200, "unit": "nM"}, {"measurement": "IC50", "setting": "[8]", "value": 112, "unit": "nM"}, {"measurement": "EC50", "setting": "Cavia porcellus [2]", "value": 40, "unit": "nM"}, {"measurement": "Max", "setting": "Cavia porcellus [3]", "value": 90, "unit": "%"}]}
{"compound": "O=C1C(Cc2n[nH]c3ccccc23)C(=O)N(c2ccccc2)c2ccccc2N1CC(=O)N(c1ccccc1)C1CC1", "note": "(centres undefined)", "values": [{"measurement": "IC50", "setting": "[1]", "value": 25.1, "unit": "nM"}, {"measurement": "IC50", "setting": "[8]", "value": 525, "unit": "nM"}, {"measurement": "EC50", "setting": "Cavia porcellus [2]", "value": 20, "unit": "nM"}, {"measurement": "Max", "setting": "Cavia porcellus [3]", "value": 70, "unit": "%"}]}
{"compound": "CC(C)N(C(=O)CN1C(=O)C(Cc2n[nH]c3ccccc23)C(=O)N(c2ccccc2)c2ccccc21)c1ccc2c(c1)OCO2", "note": "(centres undefined)", "values": [{"measurement": "IC50", "setting": "[1]", "value": 724, "unit": "nM"}, {"measurement": "IC50", "setting": "[8]", "value": 355, "unit": "nM"}, {"measurement": "EC50", "setting": "Cavia porcellus [2]", "value": 20, "unit": "nM"}, {"measurement": "Max", "setting": "Cavia porcellus [3]", "value": 100, "unit": "%"}]}
{"compound": "COc1ccc(N(C(=O)CN2C(=O)C(Cc3n[nH]c4cc(F)ccc34)C(=O)N(c3ccccc3)c3ccccc32)C(C)C)cc1", "note": "(centres undefined)", "values": [{"measurement": "IC50", "setting": "[1]", "value": 589, "unit": "nM"}, {"measurement": "IC50", "setting": "[8]", "value": 29.5, "unit": "nM"}, {"measurement": "EC50", "setting": "Cavia porcellus [2]", "value": 40, "unit": "nM"}, {"measurement": "Max", "setting": "Cavia porcellus [3]", "value": 100, "unit": "%"}]}
{"compound": "COc1ccc(N(C(=O)CN2C(=O)C(Cc3n[nH]c4cccnc34)C(=O)N(c3ccccc3)c3ccccc32)C(C)C)cc1", "note": "(centres undefined)", "values": [{"measurement": "Max", "setting": "Cavia porcellus [3]", "value": 40, "unit": "%"}]}
{"compound": "COc1ccc(N(C(=O)CN2C(=O)C(Cc3n[nH]c4cccc(F)c34)C(=O)N(c3ccccc3)c3ccccc32)C(C)C)cc1", "note": "(centres undefined)", "values": [{"measurement": "IC50", "setting": "[1]", "value": 1700, "unit": "nM"}, {"measurement": "IC50", "setting": "[8]", "value": 17.4, "unit": "nM"}, {"measurement": "EC50", "setting": "Cavia porcellus [2]", "value": 70, "unit": "nM"}, {"measurement": "Max", "setting": "Cavia porcellus [3]", "value": 100, "unit": "%"}]}
{"compound": "COc1ccc(N(C(=O)CN2C(=O)C(Cc3n[nH]c4c(F)cccc34)C(=O)N(c3ccccc3)c3ccccc32)C(C)C)cc1", "note": "(centres undefined)", "values": [{"measurement": "IC50", "setting": "[1]", "value": 1050, "unit": "nM"}, {"measurement": "EC50", "setting": "Cavia porcellus [2]", "value": 20, "unit": "nM"}, {"measurement": "Max", "setting": "Cavia porcellus [3]", "value": 90, "unit": "%"}]}
{"compound": "COc1ccc(N(C(=O)CN2C(=O)C(Cc3c[nH]c4ccccc34)(OC)C(=O)N(c3ccccc3)c3ccccc32)C(C)C)cc1", "note": "(centres undefined)", "values": [{"measurement": "IC50", "setting": "[1]", "value": 29500, "unit": "nM"}, {"measurement": "IC50", "setting": "[8]", "value": 13.8, "unit": "nM"}, {"measurement": "EC50", "setting": "Cavia porcellus [2]", "value": 150, "unit": "nM"}, {"measurement": "Max", "setting": "Cavia porcellus [3]", "value": 60, "unit": "%"}, {"measurement": "Max", "setting": "Mus musculus [5]", "value": 84, "unit": "%"}, {"measurement": "Max", "setting": "Mus musculus [9]", "value": 54, "unit": "%"}]}
{"compound": "COc1ccc(N(C(=O)CN2C(=O)C(C)(Cc3nn(C)c4ccccc34)C(=O)N(c3ccccc3)c3ccccc32)C(C)C)cc1", "note": "(centres undefined)", "values": [{"measurement": "clearance", "setting": "[10]", "value": 31, "unit": "mL/min/kg"}, {"measurement": "Cmax", "setting": "[11]", "value": 3270, "unit": "ng/mL"}, {"measurement": "Cmax", "setting": "[12]", "value": 20, "unit": "ng/mL"}, {"measurement": "bioavailability", "setting": "[13]", "value": 4, "unit": "%"}, {"measurement": "half-life", "setting": "[14]", "value": 7.5, "unit": "h"}, {"measurement": "Vd", "setting": "[15]", "value": 11.1, "unit": "L/kg"}, {"measurement": "IC50", "setting": "[8]", "value": 38.9, "unit": "nM"}, {"measurement": "EC50", "setting": "Cavia porcellus [2]", "value": 240, "unit": "nM"}, {"measurement": "Max", "setting": "Cavia porcellus [3]", "value": 60, "unit": "%"}, {"measurement": "ED50", "setting": "Mus musculus [4]", "value": 0.01, "unit": "µmol/kg"}, {"measurement": "Max", "setting": "Mus musculus [9]", "value": 75, "unit": "%"}, {"measurement": "ED50", "setting": "Mus musculus [7]", "value": 0.45, "unit": "µmol/kg"}]}
{"compound": "COc1ccc(N(C(=O)CN2C(=O)C(Cc3csc4ccccc34)C(=O)N(c3ccccc3)c3ccccc32)C(C)C)cc1", "note": "(centres undefined)", "values": [{"measurement": "Max", "setting": "Cavia porcellus [3]", "value": 50, "unit": "%"}]}
{"compound": "COc1ccc(N(C(=O)CN2C(=O)C(Cc3n[nH]c4ccccc34)C(=O)N(c3ccccc3)c3ccccc32)C2CCCC2)cc1", "note": "(centres undefined)", "values": [{"measurement": "IC50", "setting": "[1]", "value": 776, "unit": "nM"}, {"measurement": "IC50", "setting": "[8]", "value": 17, "unit": "nM"}, {"measurement": "EC50", "setting": "Cavia porcellus [2]", "value": 40, "unit": "nM"}, {"measurement": "Max", "setting": "Cavia porcellus [3]", "value": 90, "unit": "%"}]}
{"compound": "COc1cccc(N(C(=O)CN2C(=O)C(Cc3n[nH]c4ccccc34)C(=O)N(c3ccccc3)c3ccccc32)C(C)C)c1", "note": "(centres undefined)", "values": [{"measurement": "IC50", "setting": "[1]", "value": 191, "unit": "nM"}, {"measurement": "IC50", "setting": "[8]", "value": 479, "unit": "nM"}, {"measurement": "EC50", "setting": "Cavia porcellus [2]", "value": 70, "unit": "nM"}, {"measurement": "Max", "setting": "Cavia porcellus [3]", "value": 90, "unit": "%"}]}
{"compound": "COc1ccc(N(C(=O)CN2C(=O)C(Cc3cc(C)[nH]n3)C(=O)N(c3ccccc3)c3ccccc32)C(C)C)cc1", "note": "(centres undefined)", "values": [{"measurement": "Max", "setting": "Cavia porcellus [3]", "value": 20, "unit": "%"}]}
